Source: PubChem BioAssay
thrombin 1536: human alpha-thrombin inhibitors, primary screen, counter-screen for coagulation protease inhibitor project, biochemical, 1536-well, fluorogenic AMC substrate | Prothrombin (Homo sapiens), P00734 | Boc-VPR-AMC fluorogenic substrate cleavage | inhibition, % at 5 µM | 220,000 tested, 0.26% active;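 active = inhibition at or above 40%; inactive = inhibition below 40%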
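System: human alpha-thrombin protein; Compound dosing: one concentration per compound, 5 µM, with 0.2% DMSO; Timing: reaction at room temperature; Technique: AMC fluorescence, 355/460 nm; Controls: enzyme without compound as high, wells lacking enzyme as low.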
AHR act: AHR activators, primary screen, cell-based, luminescence, luciferase reporter, human | AID 2796, 2010 | 320,000 tested, 2.5% active | activation, % at 5 µM | AHR-responsive luciferase reporter cells; in the data active = activation above about 47%
STAT3 act-1: IL-6 driven STAT3 reporter potentiators, primary screen, U3A cells, luciferase, luminescence, MLSCN library. activation (% of control), % at 5.6 µM. 190,000 tested, 0.91% active. IL-6 STAT3-luciferase reporter; 100% = signal with IL-6 EC80 alone;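 active = activation above the screen-wide mean of compound activation plus 3 SD, cut at about 130% in these data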
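Material: STAT1-lacking human U3A cells, STAT3 luciferase reporter | Benchmarks: IL-6-only wells as 100% reference | Probe or stimulus: IL-6 (33 ng/mL) | Timing: Compound 1 h, then IL-6 6 h at 37 °C | Detection: Luminescence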
FXIa inh 1536: human FXIa protease inhibitors, primary screen, biochemical, 1536-well | purified FXIa, Boc-Glu-Ala-Arg-AMC fluorogenic substrate | Coagulation factor XI (Homo sapiens), P03951 | AID 798, 2007 | inhibition, % at 5 µM | 220,000 tested, 0.14% active;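 active = inhibition of at least 40%; inactive = inhibition below 40%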;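 also: fluorescence of freed AMC excited at 355 nm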
KLK5 inh: human KLK5 protease inhibitors, primary screen, biochemical, 1536-well. Kallikrein-5 (Homo sapiens), Q9Y337. recombinant hK5, fluorogenic AMC substrate cleavage. inhibition, % at 5 µM. 210,000 tested, 0.59% active;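 active = inhibition of 40% or more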
FXIIa inh: human FXIIa protease inhibitors, primary screen, biochemical, 1536-well; AID 800, 2007; 220,000 tested, 0.3% active; purified FXIIa, Boc-QGR-AMC fluorogenic substrate, 2 h; inhibition, % at 5 µM; in the data active = inhibition above about 40%
STAT3 act-2: STAT3 reporter potentiators, retest of hits, confirmation, U3A cells, luciferase, luminescence; shares compounds with STAT3 act-1; IL-6 potentiation; U3A cells lack STAT1; 100 means same as IL-6 alone; potentiation (% of control), % at 5.7 µM; 1,200 tested, 64% active; AID 1267, 2008;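 active = percent activation of the STAT3 luciferase reporter above a set limit taken from the earlier primary screen, cut at about 130% in these data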
NFkB act 2: NF-kB reporter activators in human cells, counter-screen for STAT3 activator project; shares compounds with STAT3 act-1; NF-kappaB reporter activation; activation (% of control), % at 5.7 µM; 1,200 tested, 11% active; in the data active = activation above about 120%;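 also: reporter induced by TNF-alpha stimulation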
STAT1 act STAT3c: STAT1 reporter activators, IFN-gamma induced, counter-screen for STAT3 activator project, cell-based, NIH 3T3, luciferase luminescence; activation (% of control), % at 5.7 µM; shares compounds with STAT3 act-1; NIH 3T3 STAT1-luciferase reporter; AID 1318, 2008; 1,200 tested, 13% active;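 active = activation above the solvent-only control well mean plus 3 SD, set per screening run, cut at about 120% in these data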
AHR act cf: AHR activators, confirmation, cell-based, luminescence, luciferase reporter, human | human cells, AHR-responsive luciferase reporter | shares compounds with AHR act | AID 2845, 2010 | 2,300 tested, 87% active | activation, % at 9 µM; in the data active = activation above about 49%;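 also: HepG2 hepatoma cells carrying a DRE-driven firefly luciferase reporter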
PXR counter: human PXR activators, counter-screen for AHR activator project, cell-based, luciferase luminescence; 2,300 tested, 88% active; cell-based PXR reporter; activation, % at 11.6 µM; shares compounds with AHR act; AID 434939, 2010; in the data active = activation above about 11%;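 also: human hepatoma DPX-2 cells expressing full-length human PXR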
Target sequence (O75469 whole entry, looked up): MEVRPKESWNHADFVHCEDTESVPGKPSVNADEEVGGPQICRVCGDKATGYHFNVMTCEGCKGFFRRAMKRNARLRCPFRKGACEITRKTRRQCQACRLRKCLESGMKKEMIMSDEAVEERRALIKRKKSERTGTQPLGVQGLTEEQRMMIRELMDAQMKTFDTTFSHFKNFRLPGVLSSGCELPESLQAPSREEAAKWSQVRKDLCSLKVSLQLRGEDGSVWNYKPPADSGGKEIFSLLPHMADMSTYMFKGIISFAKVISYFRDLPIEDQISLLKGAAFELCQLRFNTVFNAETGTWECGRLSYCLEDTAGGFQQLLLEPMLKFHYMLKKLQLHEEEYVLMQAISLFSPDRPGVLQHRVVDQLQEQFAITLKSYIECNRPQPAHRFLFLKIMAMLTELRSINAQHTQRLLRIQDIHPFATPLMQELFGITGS
A number is an active result; . = inactive; / = no result given. In the library only some 3.5% were active in any assay of this set; here they are far more common.

SMILES | thrombin 1536 | AHR act | STAT3 act-1 | FXIa inh 1536 | KLK5 inh | FXIIa inh | STAT3 act-2 | NFkB act 2 | STAT1 act STAT3c | others
O=C(c1ccco1)c1coc2c1cc(O)c1ccccc12 | . | 89 | 161 | . | . | . | 164 | . | . | AHR act cf=120;PXR counter=18
O=[N+]([O-])c1ccc(Cl)c(/C=N/N2CCN(c3ccccc3)CC2)c1 | . | 58 | 145 | . | . | . | 135 | . | .
CCOC(=O)c1c(NC(=O)CSc2n[nH]c(-c3ccco3)n2)sc(C)c1C | . | . | . | . | . | . | / | / | /
CCOn1c(=O)c(-c2cc3ccccc3o2)[n+]([O-])c2ccccc21 | . | . | 154 | . | . | . | 179 | 128 | 158
c1ccc2c(c1)nc(CN1CCOCC1)n1c3ccccc3nc21 | . | . | . | . | . | . | / | / | /
C/C(=N\Nc1nc2ccccc2[nH]1)c1cc2ccccc2o1 | . | 54 | 143 | . | . | . | 176 | 122 | 134
Cc1cc(C)n(-c2nc(C)nc3c2cnn3-c2ccccc2)n1 | . | 49 | 155 | . | . | . | 151 | . | .
O=C(CCn1c(=S)[nH]c2ccccc2c1=O)NCCSCc1ccccc1 | . | . | . | . | . | . | / | / | /
O=C(NC1CCC(O)CC1)c1ccc(-c2ccc(Cl)cc2)o1 (stereo unspecified) | / | . | / | / | / | / | / | / | /
COc1cc(C2N3CC4(C)CN2CC(C)(C3)C4)ccc1O (stereo unspecified) | . | . | . | . | . | . | / | / | /
N#C/C(=C\c1ccco1)Sc1nc2ccccc2s1 | . | . | 138 | . | . | . | . | . | .
O=C1NC(c2cccs2)Nc2sc3c(c21)CCCC3 (stereo unspecified) | . | 93 | 143 | . | . | . | 139 | 125 | . | AHR act cf=128;PXR counter=37
Cc1ccc2nc(C)cc(C(=O)N3CCCC(CO)(Cc4ccccc4C)C3)c2c1 (stereo unspecified) | . | . | . | . | . | . | / | / | /
O=C(CSc1nc2c([nH]c3ccccc32)c(=O)n1-c1ccccc1)N1CCOCC1 | . | . | . | . | . | . | / | / | /
Cc1nc2cc(NS(=O)(=O)c3ccccc3F)ccc2s1 | . | . | / | . | . | . | / | / | /
CCOC(=O)C1=C(C)NC2=C(C(=O)CCC2)C1c1coc2ccccc2c1=O (stereo unspecified) | . | . | 145 | . | . | . | 150 | . | .
COc1cc(C(=O)NCC(c2ccco2)N2CCOCC2)cc(OC)c1OC (stereo unspecified) | / | . | / | / | / | / | / | / | /
Oc1c(-c2cc(-c3ccco3)[nH]n2)ccc2ccccc12 | . | 116 | 164 | . | . | . | 166 | 154 | . | AHR act cf=149;PXR counter=13
